Rows were chosen to be rich in hits. Some 2.2% of all compounds tested hit in one or more screens of this group.
VIM-2 inh: inhibitors of Pseudomonas aeruginosa VIM-2 metallo-beta-lactamase. inhibition, % at 5.6 µM. purified VIM-2, nitrocefin hydrolysis, epi-absorbance fluorescence. AID 1527. 0.89% of 290,000 active;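 active means inhibition above the mean of all tested compounds plus 3 SD, cutoff set per screening run, cut at about 7.5% in these data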;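 further: red hydrolysis product quenches plate fluorescence so inhibitors raise well fluorescence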
IMP-1 inhibitor: blocks Pseudomonas aeruginosa IMP-1 metallo-beta-lactamase | inhibition, % at 5.6 µM | AID 1556 | purified IMP-1, nitrocefin hydrolysis, epi-absorbance fluorescence | 0.45% of 290,000 active;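 active means inhibition above the mean plus 3 SD of all compounds in the same screening run, cut at about 4.5% in these data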
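Material – recombinant IMP-1 enzyme, purified · Amount – IMP-1 0.2 nM before substrate addition · Medium – HEPES buffer pH 7.1 with ZnSO4 and Brij 35 · Timing – 25 °C, 15 min preincubation, 25 min reaction · Measured by – plate fluorescence quenching by hydrolysis product, ex 480/em 530 nm · Read-out – percent enzyme inhibition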
PABP polyA inh: blocks human PABP binding to poly(A) RNA; AID 2014; P11940; calls only at 35 µM; fluorescence polarization; 1% of 290,000 active;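 further: calls also rest on retests at 20 µM and on dose response follow-up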
Target sequence (P11940 whole entry, looked up): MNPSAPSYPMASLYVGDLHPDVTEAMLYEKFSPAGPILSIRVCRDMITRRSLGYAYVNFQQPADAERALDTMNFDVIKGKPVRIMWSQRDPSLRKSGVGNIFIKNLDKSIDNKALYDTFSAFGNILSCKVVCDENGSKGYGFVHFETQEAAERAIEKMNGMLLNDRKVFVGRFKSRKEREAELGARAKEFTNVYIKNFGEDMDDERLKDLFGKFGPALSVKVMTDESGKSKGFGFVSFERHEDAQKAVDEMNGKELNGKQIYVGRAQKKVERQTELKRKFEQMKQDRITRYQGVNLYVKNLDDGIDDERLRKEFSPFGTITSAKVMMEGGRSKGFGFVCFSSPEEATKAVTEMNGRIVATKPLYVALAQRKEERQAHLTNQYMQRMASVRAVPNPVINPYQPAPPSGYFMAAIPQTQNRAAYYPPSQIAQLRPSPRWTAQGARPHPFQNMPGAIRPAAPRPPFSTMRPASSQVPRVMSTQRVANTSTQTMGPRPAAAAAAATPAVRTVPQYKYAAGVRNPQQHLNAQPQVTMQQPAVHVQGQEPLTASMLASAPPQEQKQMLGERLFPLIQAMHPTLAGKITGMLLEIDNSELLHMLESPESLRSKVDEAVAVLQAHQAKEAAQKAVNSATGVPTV
eIF4H inh: inhibitors of RNA binding by human eIF4H; 0.94% of 290,000 active; eIF4H fluorescence polarization binding assay; AID 2012; inhibition, % at 35 µM;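 further: calls also rest on retests at 20 µM and on dose response follow-up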
PABP1 MLLE inh: inhibitors of microRNA-mediated deadenylation, human PABP1 MLLE binding; GST-MLLE / FITC-PAM2 fluorescence polarization; inhibition, % at 20 µM; 0.36% of 360,000 active; AID 588489; in the data active means inhibition above about 35%, passing the limit was not always enough
Of the large screens only hits and unclear results are named; the others gave an inactive call. Unless noted, how the calls were made is not given here.

Cc1ccc(C)n1-c1ccc(N2CCOCC2)nc1	PABP polyA inh active, eIF4H inh 71
O=C(Nn1c(O)c(C=C2N=c3ccccc3=N2)sc1=S)c1cccc(Cl)c1	PABP polyA inh active
N#Cc1c(NC(=O)C2CC(c3ccccc3O)=NO2)sc2c1CCC2 (stereo not drawn)	PABP1 MLLE inh 40
N#C/C(=C/c1ccc(N2CCOCC2)c([N+](=O)[O-])c1)C(N)=O	PABP polyA inh active, eIF4H inh 62
COC(=O)c1cc2ccccn2c2c(C(=O)OC)c(C(=O)OC)cc1-2	none
CCc1ccc(OCc2cccc(C(=O)N/N=C\c3cnn(C)c3C)c2)cc1	IMP-1 inhibitor 6.4
Cc1ccc(CNC(=O)CN2NS(=O)(=O)c3ccccc3C2=O)cc1	none (no result: VIM-2 inh, IMP-1 inhibitor, PABP polyA inh, eIF4H inh)
CCn1c(=O)c2sccc2n2c(CCCC(=O)NC3CCN(Cc4ccccc4)CC3)nnc12	VIM-2 inh 8.0
CCOC(=O)c1c[nH]c2c(Cl)ccc(Cl)c2c1=O	VIM-2 inh 8.6
CC(C)NC(=O)c1ccc2c(=O)n(Cc3ccco3)c(=S)[nH]c2c1	none
CCN(CC)C(=O)CSc1nc(O)c(Cc2ccccc2)c(=O)n1-c1ccc(C)cc1	none
O=C1CN(C(=O)/C=C/c2ccco2)c2ccccc2N1	eIF4H inh 71
CCc1c(C)c2cc(Cl)c(O)c(CN(C)C)c2oc1=O	IMP-1 inhibitor 7.6
Cc1ccc(C(=O)NCC(=O)OCC(=O)N(CC(C)C)c2c(N)n(Cc3ccccc3)c(=O)[nH]c2=O)s1	none (no result: VIM-2 inh, IMP-1 inhibitor, PABP polyA inh, eIF4H inh)
CC1CCCCN1CCCNC(=O)c1c(O)nc2ccccn2c1=O (stereo not drawn)	none
CN(C)c1ccc(/C=N/N(CCC#N)C2=NS(=O)(=O)c3ccccc32)cc1	VIM-2 inh 9.1, PABP polyA inh inconclusive, eIF4H inh inconclusive
CCN1CCN(CC(=O)N2CCCC(C(=O)c3ccc(Oc4ccccc4)cc3)C2)CC1 (stereo not drawn)	none
CC(=O)Nc1ccc(NC(=O)CN2CCN(c3ccccn3)CC2)cc1	none
COc1ccc(CN(C)CC(=O)Nc2ccccc2C(=O)NC2CC2)cc1OC	none (no result: VIM-2 inh, IMP-1 inhibitor, PABP polyA inh, eIF4H inh)
NC(=O)/C(=C/c1ccco1)NC(=O)c1ccc(Br)o1	none (no result: PABP polyA inh, eIF4H inh)
COc1ccccc1N/C=C/c1onc(C)c1[N+](=O)[O-]	none
O=C(CSc1nc(-c2ccccc2)c(-c2ccccc2)o1)N1CCCCC1	none (no result: VIM-2 inh, IMP-1 inhibitor, PABP polyA inh, eIF4H inh)
c1ccc(-c2cc(-c3nn4c(-c5ccco5)nnc4s3)c3ccccc3n2)cc1	none
Cc1cc(NC(=O)CSc2nnc(COc3ccccc3)n2Cc2ccco2)no1	none
O=C(NC1CCC(O)CC1)c1cc(-c2ccco2)nc2ccccc12 (stereo not drawn)	PABP polyA inh active, eIF4H inh 85
Cc1sc2nc(SCC(=O)c3cc(C)n(CC4CCCO4)c3C)n(C(C)C)c(=O)c2c1C (stereo not drawn)	PABP polyA inh active, eIF4H inh 65
NNC(=O)CCn1c2ccccc2c2ccccc21	none
Cc1ccc(/C=C2/NC(=O)N(Cc3ccc(Br)cc3)C2=O)o1	none
CC(C)Cn1c(N)c(C(=O)CSc2cc(Cl)ccc2Cl)c(=O)n(C)c1=O	none (no result: PABP1 MLLE inh)
CSCCC1NC(=O)C(C(C)=NNC(N)=O)=C1O (stereo not drawn)	none (no result: VIM-2 inh, IMP-1 inhibitor, PABP polyA inh, eIF4H inh)
O=C(O)[C@@H]1CSC2c3ccccc3C(=O)N21 (stereo partly drawn)	IMP-1 inhibitor 25
COc1ccc(CNC(=O)C(c2ccco2)N(C(=O)Cc2cccs2)c2cccnc2)cc1 (stereo not drawn)	eIF4H inh 77
CC1CCCN(C2(O)C(=O)Nc3ccc(Cl)cc32)C1 (stereo not drawn)	none
O=C(Cc1cccc2ccccc12)NC(NC(=S)Nc1ccccc1Cl)C(Cl)(Cl)Cl (stereo not drawn)	PABP1 MLLE inh 46
Cc1cc(Nc2cc(F)ccc2C)n2nc(C)nc2n1	none
Cc1ccccc1NC1=C(Cl)C(=O)N(C2CCCCC2)C1=O	IMP-1 inhibitor 8.2
Cc1ccc(SCC(=O)c2ccc(CC(=O)O)s2)cc1	eIF4H inh 74
CCOc1ccccc1-c1nc(-c2ccc(NC(=O)Cc3ccccc3OC)cc2)no1	PABP polyA inh active, eIF4H inh 54
O=C(NCc1ccc(Cl)cc1)c1cnccn1	none
S=c1[nH]nc(CCc2nc3ccccc3[nH]2)n1-c1ccccc1	VIM-2 inh 7.8
Cc1ccc(S(=O)(=O)Nc2nc3ccccc3nc2Nc2cccc(S(=O)(=O)N3CCCC3)c2)cc1	PABP polyA inh inconclusive, eIF4H inh inconclusive, PABP1 MLLE inh 45
Cc1ccc(Cc2ccccc2C(=O)O)cc1	none (no result: VIM-2 inh, IMP-1 inhibitor, PABP polyA inh, eIF4H inh)
CCN(CC)CCNC(=O)c1ccc(Cl)c(S(=O)(=O)Nc2ccccc2OC)c1	IMP-1 inhibitor 5.4
O=C(COC(=O)/C=C/c1ccco1)NCc1ccco1	eIF4H inh 86
CCC(C)COC(=O)C(C#N)c1nc2ccccc2nc1N1CCCCC1 (stereo not drawn)	none
O=C(COC(=O)c1cccc([N+](=O)[O-])c1)NCC1CCCO1 (stereo not drawn)	PABP polyA inh active, eIF4H inh active
Oc1ccc(Br)cc1C=Nc1ccc2c3c(cccc13)CC2	PABP polyA inh active, eIF4H inh 100
CCOC(=O)CN1C(=O)/C(=C2\SC(=S)N(NC(=O)c3cccnc3)C2=O)c2ccccc21	PABP1 MLLE inh 43
CCCCc1ccc(NC(=O)CN2NS(=O)(=O)c3ccccc3C2=O)cc1	IMP-1 inhibitor 5.5
COCC(C)NC(=O)C(C)Oc1ccccc1 (stereo not drawn)	none
CN(C[C@@H](CC1CCCCC1)N(C[C@H](Cc1ccccc1)N(CCc1ccccc1)N=O)N=O)N=O	none
O=C(NCc1ccc(/C=c2\sc3n(c2=O)CCN=3)o1)C(=O)Nc1ccccc1	eIF4H inh 82 (no result: PABP1 MLLE inh)
CS(=O)(=O)N1N=C(c2cccs2)CC1c1ccccc1O (stereo not drawn)	PABP polyA inh active, eIF4H inh 59
CC(=O)Nc1ccc(C(=O)COC(=O)C2CC2)c(F)c1	none (no result: VIM-2 inh, IMP-1 inhibitor, PABP polyA inh, eIF4H inh)
CN(Cc1ccc(C(C)(C)C)cc1)C(=O)Cc1ccc(S(=O)(=O)N2CCOCC2)s1	none (no result: VIM-2 inh, IMP-1 inhibitor, PABP polyA inh, eIF4H inh)
N#CCCN(Cc1cccnc1)C(=S)NC(=O)c1ccco1	PABP polyA inh active
COCCCn1c(SCC(=O)NCc2ccccc2)nc2ccccc2c1=O	none
Cc1ccc(S(=O)(=O)NCCOc2nc(N3CCOCC3)nc(N3CCOCC3)n2)cc1	none
CC(=O)N1CCc2cc(N=NC3=C(O)CC(C)(C)CC3=O)ccc21	PABP polyA inh active, eIF4H inh 101
Cc1cc(C)c(NC(=O)CSc2nnc(SCC(=O)Nc3c(C)cc(C)cc3C)n2N)c(C)c1	IMP-1 inhibitor 7.2
CCN(CC)CCN1C(=O)/C(=C\c2ccc(Cl)c([N+](=O)[O-])c2)SC1=Nc1ccc(OC)cc1	VIM-2 inh 8.0
Cc1ccc(C)n1-c1ccc(C(=O)O)cc1	PABP polyA inh active, eIF4H inh 91 (no result: PABP1 MLLE inh)
C=CCNc1nc(N)c([N+](=O)[O-])c(Nc2ccccc2OC)n1	none
COc1ccc2nc(C(c3ccc(C)cc3)n3c(-c4ccccc4Br)nc4ccccc43)[nH]c2c1 (stereo not drawn)	none (no result: VIM-2 inh, IMP-1 inhibitor, PABP polyA inh, eIF4H inh)
CN(C(=O)CN1C(=O)NC2(CCc3ccccc32)C1=O)C1CCCCC1 (stereo not drawn)	none (no result: VIM-2 inh, IMP-1 inhibitor, PABP polyA inh, eIF4H inh)
O=C(O)c1cccc(-n2cccc2/C=C2/NC(=O)N(Cc3ccccc3F)C2=O)c1	PABP polyA inh active, eIF4H inh 94
CC(OC(=O)c1cc(=O)[nH]c2ccccc12)C(=O)NC1CCCC1 (stereo not drawn)	none (no result: VIM-2 inh, IMP-1 inhibitor, PABP polyA inh, eIF4H inh)

Compound activity deposited in PubChem by several laboratories.
